Values belong to the compound of their own block, whether it stands above or below them.
Key:
Plasmodium falciparum [1] = assay: Antimalarial activity against ring stage chloroquine-sensitive Plasmodium falciparum 3D7 infected in human O positive erythrocytes after 48 hrs by SYBR green 1 fluorescence assay; format: functional, organism-based; settings: 3D7, 48 h
Summary of the method: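 P. falciparum 3D7 in O+ human erythrocytes in complete RPMI with Albumax at 37 °C under 5% O2/5% CO2. Culture was sorbitol-synchronized to rings and plated at 2% hematocrit, 1% parasitemia. Drug range was 0–100 μM with 0.4% final DMSO, in triplicate. After 48 h, SYBR Green I fluorescence was read (ex 497/em 520 nm). IC50 was taken by visual matching of 50% growth inhibition.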

[2] = Resistance index, ratio of IC50 for ring stage chloroquine-resistant Plasmodium falciparum Dd2 to IC50 for ring stage chloroquine-sensitive Plasmodium falciparum 3D7; format: functional
[3] = Inhibition of Plasmodium falciparum falcipain-2 using benzyloxycarbonyl-Phe-Arg-7-amino-4-methyl coumarin hydrochloride as substrate preincubated for 10 mins prior substrate addition by fluorimetric assay
Summary of the method: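 Recombinant falcipain-2 (2 μg) was preincubated 10 min at room temperature with or without compound, in triplicate. Buffer was 100 mM sodium acetate pH 5.5 with 10 mM DTT and 1% final DMSO. Z-Phe-Arg-AMC was then added at 10 μM final. AMC release was read at ex 355/em 460 nm. IC50 was taken by visual matching of 50% inhibition.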

[4] = Therapeutic index, ratio of IC50 for human HeLa cells to IC50 for ring stage chloroquine-sensitive Plasmodium falciparum 3D7; format: cell-based; settings: read-out: Ratio IC50
Summary of the method: (§1)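 HeLa or L929 fibroblasts were seeded at 10^4 cells per well in RPMI with 10% FBS, left overnight, then exposed 24 h at 37 °C, 5% CO2. MTT was added for 3 h; formazan was dissolved in DMSO and read at 570 nm. IC50 came from dose–response curves. Index = IC50(mammalian)/IC50(Pf 3D7, SYBR Green assay).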

[5] = Resistance index, ratio of IC50 for ring stage chloroquine-resistant Plasmodium falciparum INDO to IC50 for ring stage chloroquine-sensitive Plasmodium falciparum 3D7; format: functional
[6] = Therapeutic index, ratio of IC50 for […] cells to IC50 for ring stage chloroquine-sensitive Plasmodium falciparum 3D7; format: cell-based; settings: mouse, read-out: Ratio IC50; summary of the method: as §1
Plasmodium falciparum [7] = assay: Antimalarial activity against ring stage chloroquine-resistant Plasmodium falciparum INDO infected in human O positive erythrocytes after 48 hrs by SYBR green 1 fluorescence assay; format: functional, organism-based
Summary of the method: (§2)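 Ring-stage cultures were sorbitol-synchronized in O+ human erythrocytes in RPMI 1640 with 0.5% Albumax, hypoxanthine and gentamicin, then plated at 2% hematocrit and 1% parasitemia. Drugs were tested at 0–100 μM (final DMSO 0.4%) in triplicate for 48 h at 37 °C under 5% O2/5% CO2/90% N2. Read-out was SYBR Green I (ex 497/em 520 nm). IC50 was read visually as 50% growth inhibition, with chloroquine as control.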

Plasmodium falciparum [8] = assay: Antimalarial activity against ring stage chloroquine-resistant Plasmodium falciparum Dd2 infected in human O positive erythrocytes after 48 hrs by SYBR green 1 fluorescence assay; format: functional, organism-based; settings: Dd2, 48 h; summary of the method: as §2

IC50 (Plasmodium falciparum [1]): > 100 µM
SMILES: COc1cc(OC)c(OC)cc1/C=C/C(=O)c1ccc(/C=C/c2ccc(Cl)cc2)cc1

IC50 (Plasmodium falciparum [1]): > 100 µM
SMILES: COc1cc(OC)c(OC)cc1/C=C/C(=O)c1ccc(/C=C/c2cc(OC)c(OS(=O)(=O)c3cc(Cl)cc(Cl)c3)c(OC)c2)cc1

IC50 (Plasmodium falciparum [1]): 18 µM
SMILES: COc1cc(OC)c(OC)cc1/C=C/C(=O)c1ccc(/C=C/c2ccccc2)cc1

SMILES: COc1cc(/C=C/c2ccc(C(=O)/C=C/c3ccc(OC)c(OC)c3OC)cc2)cc(OC)c1O
Ratio IC50 [2]: 1.1 | IC50 [3]: 70 µM | IC50 (Plasmodium falciparum [1]): 4.9 µM | selectivity ratio [4]: > 43 | Ratio IC50 [5]: 1.2 | selectivity ratio [6]: > 43 | IC50 (Plasmodium falciparum [7]): 5.88 µM | IC50 (Plasmodium falciparum [8]): 5.39 µM

IC50 (Plasmodium falciparum [1]): 16 µM
SMILES: COc1cc(OC)c(/C=C/C(=O)c2ccc(/C=C/c3cc(OC)c(O)c(OC)c3)cc2)c(OC)c1

IC50 (Plasmodium falciparum [1]): 50 µM
SMILES: COc1ccc(C(=O)/C=C/c2ccc(/C=C/c3cc(OC)c(O)c(OC)c3)cc2)cc1

IC50 (Plasmodium falciparum [1]): 10 µM
SMILES: COc1cc(OC)c(OC)cc1/C=C/C(=O)c1ccc(/C=C/c2ccc(O)cc2)cc1

IC50 (Plasmodium falciparum [1]): 34 µM
SMILES: COc1ccc(/C=C/C(=O)c2ccc(/C=C/c3ccc(O)c(OC)c3)cc2)cc1

SMILES: COc1cc(/C=C/c2ccc(C(=O)/C=C/c3cc(OC)c(OC)cc3OC)cc2)ccc1O
Ratio IC50 [2]: 0.7 | IC50 [3]: 23 µM | IC50 (Plasmodium falciparum [1]): 5.3 µM | selectivity ratio [4]: > 37.7 | Ratio IC50 [5]: 0.5 | selectivity ratio [6]: 4.7 | IC50 (Plasmodium falciparum [7]): 2.65 µM | IC50 (Plasmodium falciparum [8]): 3.71 µM

IC50 (Plasmodium falciparum [1]): > 100 µM
SMILES: O=C(/C=C/c1ccco1)c1ccc(/C=C/c2ccccc2)cc1

SMILES: COc1cc(OC)c(OC)cc1/C=C/C(=O)c1ccc(/C=C/c2ccc(O)c(O)c2)cc1
Ratio IC50 [2]: 1.7 | IC50 [3]: 19 µM | IC50 (Plasmodium falciparum [1]): 4.2 µM | selectivity ratio [4]: > 23.8 | Ratio IC50 [5]: 1.1 | selectivity ratio [6]: 7.6 | IC50 (Plasmodium falciparum [7]): 4.6 µM | IC50 (Plasmodium falciparum [8]): 7.1 µM

IC50 (Plasmodium falciparum [1]): 61 µM
SMILES: COc1cc(OC)c(OC)cc1/C=C/C(=O)c1ccc(O)cc1

Reference: ChEMBL document CHEMBL1949593, “Stilbene-chalcone hybrids: design, synthesis, and evaluation as a new class of antimalarial scaffolds that trigger cell death through stage specific apoptosis” (J Med Chem, 2012)
